Measurements collected from several papers.
Lines come from different studies, so protocols differ.
FGFR3: Fibroblast growth factor receptor 3 (FGFR3, Homo sapiens, UniProt P22607)
FGFR3 G697C: Fibroblast growth factor receptor 3 (FGFR3, Homo sapiens, UniProt P22607, G697C)

For `CNC(=O)Nc1ccc2c(c1)[C@@]1(CC2)OC(=O)N(CC(=O)N(Cc2ccc(F)cc2)[C@@H](C)C(F)(F)F)C1=O`, the remaining binding was 92% (FGFR3; cell-free assay; competition with immobilised ligand; 1 µM).
`N[C@@H]1CCN(c2nccc(-c3cnn4ncccc34)n2)C1` gave a remaining binding of 100% (FGFR3; binding; 1 µM).
For `CN(C)C(=O)Cn1cc(-c2nc([C@@](C)(c3ccc(-c4cnc(N)nc4)cc3)C3CC3)no2)cn1`, the remaining binding was 89% (FGFR3 G697C; cell-free assay; competition with immobilised ligand; 1 µM).
`CC1CCCN1c1nccc(-c2cnn3ncccc23)n1` (stereo not drawn) gave a remaining binding of 100% (FGFR3; binding; 1 µM).
With `N#Cc1ccccc1CSc1nnc2c(n1)[nH]c1ccccc12` the remaining binding was 88% (FGFR3; binding; competition with immobilised ligand; 10 µM).
With `COc1cnc(Nc2cccc(S(N)(=O)=O)c2)nc1N1CCN(c2ccccc2)CC1` the remaining binding was 98% (FGFR3; binding; competition with immobilised ligand; 1 µM).
The remaining binding of `O=C(c1ccc(Nc2ncc(Cl)c(-c3cc4ccccc4s3)n2)cc1)N1CCC(N2CCCC2)CC1` is reported as 34% (FGFR3 G697C; binding; competition with immobilised ligand; 1 µM).
`C[C@@H](c1cccc(C#N)c1)n1cc(Cl)cc(C(N)=O)c1=N` gave a remaining binding of 79% (FGFR3 G697C; cell-free assay; competition with immobilised ligand; 1 µM).
With `COc1cnc(Nc2cccc(S(N)(=O)=O)c2)nc1N1CCN(c2ccccc2)C(=O)C1` the remaining binding was 100% (FGFR3; binding; competition with immobilised ligand; 1 µM).
`O=C(O)[C@@H]1[C@@H](Cn2nnc3ccccc3c2=O)CC[C@H]1C(=O)c1ccc(OCCC2CCOCC2)cc1` has a remaining binding of 92% (FGFR3 G697C; cell-free assay; competition with immobilised ligand; 1 µM).
`C[C@@H](c1ccc(-n2cnc3c(N)ncnc32)cc1)N1CCc2nn(C)c(Cc3ccccc3)c2C1=O` gave a remaining binding of 96% (FGFR3 G697C; binding; competition with immobilised ligand; 0.1 µM).
For `CN(C)c1ncc(F)c(-c2cnn3ncccc23)n1`, the remaining binding was 100% (FGFR3 G697C; binding; 1 µM).
For `O=C(NCc1ncc(C(F)(F)F)cc1Cl)c1ccc2c(c1)C1(CCS(=O)(=O)CC1)[C@H](C1CC1)N2S(=O)(=O)c1ccc(F)cc1`, the remaining binding was 100% (FGFR3 G697C; cell-free assay; competition with immobilised ligand; 1 µM).
`F[C@@H]1CCN(c2nccc(-c3cnn4ncccc34)n2)C1` has a remaining binding of 100% (FGFR3; binding; 1 µM).
With `COc1ncc2cc3ccccc3nc2c1C#N` the remaining binding was 100% (FGFR3; cell-free assay; competition with immobilised ligand; 5 µM).
With `C[C@@H]1CN(c2cc(-c3n[nH]c4ccc(OC5(C)CC5)cc34)ncn2)C[C@H](C)O1` the remaining binding was 86% (FGFR3 G697C; cell-free assay; competition with immobilised ligand; 0.1 µM).
For `CN(c1nccc(-c2cnn3ncccc23)n1)C1CC1`, the remaining binding was 100% (FGFR3 G697C; binding; 1 µM).
With `Cc1cnc(Nc2ccc(C(=O)N3CCC(N4CCCC4)CC3)cc2)nc1-c1cc2ccccc2s1` the remaining binding was 16% (FGFR3 G697C; binding; competition with immobilised ligand; 1 µM).
With `CN(C)c1nccc(-c2cnc3ncccn23)n1` the remaining binding was 100% (FGFR3; binding; 1 µM).
For `O=C(c1ccc(Nc2ncc(Cl)c(-c3ccc(Cl)s3)n2)cc1)N1CCC(N2CCCC2)CC1`, the remaining binding was 4.9% (FGFR3 G697C; binding; competition with immobilised ligand; 1 µM).
With `C[C@@H]1CCN(c2nccc(-c3cnn4ncccc34)n2)C1` the remaining binding was 90% (FGFR3; binding; 1 µM).
`CN1CCN(c2ccc(Nc3nccc(-c4ccccc4)n3)cc2C(F)(F)F)CC1` has a remaining binding of 86% (FGFR3 G697C; binding; 10 µM).
`Cc1nc(Cc2cccc(C(F)(F)F)c2)sc1-c1ccc(C(N)=O)nc1` gave a remaining binding of 100% (FGFR3; cell-free assay; competition with immobilised ligand; 1 µM).
`O=C(Nc1c[nH]nc1C(=O)NC1CCNCC1)c1cc(F)cc(F)c1` gave a remaining binding of 100% (FGFR3; binding; competition with immobilised ligand; 1 µM).
